Reference: ChEMBL document CHEMBL5150021, “Identification of 5-(Aryl/Heteroaryl)amino-4-quinolones as Potent Membrane-Disrupting Agents to Combat Antibiotic-Resistant Gram-Positive Bacteria” (J Med Chem, 2022)
Converted amounts (≈) assume the structure as drawn. The source made the active and inactive calls. No cut-off for these calls is given here.

Columns and labels:
Staphylococcus aureus [1] = test: Antibacterial activity against methicillin resistant Staphylococcus aureus FPR3757 assessed as inhibition of bacterial growth incubated for 24 hrs by CLSI based method; format: functional; settings: read-out: MIC100
Summary of the method: (§1)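 It was mixed 1:1 with twofold serial compound dilutions and incubated stationary at 37 °C for 24 h. MIC was the lowest concentration giving complete inhibition of observable growth, with an oxacillin control.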

Staphylococcus aureus [2] = test: Antibacterial activity against methicillin resistant Staphylococcus aureus assessed as inhibition of bacterial growth incubated for 15 hrs by CLSI based broth microdilution method; format: functional
Staphylococcus aureus [3] = test: Antibacterial activity against methicillin-resistant Staphylococcus aureus MW2 assessed as inhibition of bacterial growth incubated for 24 hrs by CLSI based method; format: functional
Summary of the method: (§2)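 Broth microdilution per CLSI. Equal volume of twofold serial compound dilutions added. Incubated stationary at 37 °C for 24 h. MIC taken as lowest concentration giving complete inhibition of visible growth. Oxacillin control for Gram-positives, ceftriaxone for Gram-negatives.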

Staphylococcus aureus [4] = test: Antibacterial activity against methicillin-resistant Staphylococcus aureus COL assessed as inhibition of bacterial growth incubated for 24 hrs by CLSI based method; format: functional; summary of the method: as §2
Staphylococcus aureus [5] = test: Antibacterial activity against methicillin-resistant Staphylococcus aureus N315 assessed as inhibition of bacterial growth incubated for 24 hrs by CLSI based method; format: functional; summary of the method: as §2
Staphylococcus aureus [6] = test: Antibacterial activity against methicillin-resistant Staphylococcus aureus NRS71 assessed as inhibition of bacterial growth incubated for 24 hrs by CLSI based method; format: functional; summary of the method: as §2
[7] = test system: Staphylococcus epidermidis; test: Antibacterial activity against Staphylococcus epidermidis NIF104008 assessed as inhibition of bacterial growth incubated for 24 hrs by CLSI based method; format: functional; summary of the method: as §2
[8] = test system: Staphylococcus epidermidis; test: Antibacterial activity against Staphylococcus epidermidis NIF104003 assessed as inhibition of bacterial growth incubated for 24 hrs by CLSI based method; format: functional; summary of the method: as §2
Enterococcus faecalis [9] = test: Antibacterial activity against Enterococcus faecalis ATCC700802 assessed as inhibition of bacterial growth incubated for 24 hrs by CLSI based method; format: functional; summary of the method: as §2
Enterococcus faecalis [10] = test: Antibacterial activity against Enterococcus faecalis DHMC #1 assessed as inhibition of bacterial growth incubated for 24 hrs by CLSI based method; format: functional; summary of the method: as §2
Enterococcus faecium [11] = test: Antibacterial activity against Enterococcus faecium ATCC19579 assessed as inhibition of bacterial growth incubated for 24 hrs by CLSI based method; format: functional; summary of the method: as §2
Enterococcus faecium [12] = test: Antibacterial activity against Enterococcus faecium DHMC #1 assessed as inhibition of bacterial growth incubated for 24 hrs by CLSI based method; format: functional; summary of the method: as §2
Escherichia coli = test: Antibacterial activity against Escherichia coli DHMC-1 assessed as inhibition of bacterial growth incubated for 24 hrs by CLSI based method; format: functional; summary of the method: as §2
Klebsiella pneumoniae = test: Antibacterial activity against Klebsiella pneumoniae 7117 assessed as inhibition of bacterial growth incubated for 24 hrs by CLSI based method; format: functional; summary of the method: as §2
Enterobacter cloacae = test: Antibacterial activity against Enterobacter cloacae ND-21 assessed as inhibition of bacterial growth incubated for 24 hrs by CLSI based method; format: functional; summary of the method: as §2
Candida albicans = test: Antifungal activity against Candida albicans SC5314 assessed as inhibition of bacterial growth incubated for 24 hrs by CLSI based method; format: functional
Summary of the method: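 Broth microdilution per CLSI. It is mixed 1:1 with twofold serial compound dilutions and incubated stationary at 35 °C for 24 h. MIC is read as the lowest concentration with no observable growth.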

Staphylococcus aureus [13] = test: Antibacterial activity against community-associated methicillin-resistant Staphylococcus aureus USA300 FPR3757 assessed as inhibition of bacterial growth incubated for 24 hrs by CLSI based method; format: functional; summary of the method: as §1
Cell membrane [14] = test: Induction of cell membrane damage in Staphylococcus aureus USA300 assessed as cross-wall-septum formation with reduced splitting at 1 times MIC measured after 10 mins by TEM analysis; format: subcellular
Cell membrane [15] = test: Induction of cell membrane damage in Staphylococcus aureus USA300 assessed as mesosome-like membrane inclusions at 1 times MIC measured after 1 hrs by TEM analysis
Summary of the method: (§3)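 Fixed in glutaraldehyde/paraformaldehyde in cacodylate pH 7.4, post-fixed with osmium tetroxide, stained with uranyl acetate, resin-embedded, thin-sectioned and imaged by TEM.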

Cell membrane [16] = test: Induction of cell membrane damage in Staphylococcus aureus USA300 assessed as membrane wrinkling at 1 times MIC measured after 1 hrs by TEM analysis; summary of the method: as §3
Cell membrane [17] = test: Induction of cell membrane damage in Staphylococcus aureus USA300 assessed as bulging of the septum at 1 times MIC measured after 1 hrs by TEM analysis; summary of the method: as §3
Erythrocyte = test: Hemolytic activity in sheep erythrocytes at 32 ug/ml incubated for 1 hr; format: toxicity, cell-based, Ovis aries; settings: dose 32 µg/ml
Summary of the method: (§4)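 4% sheep erythrocytes mixed 1:1 with twofold serial compound dilutions in PBS, incubated stationary 1 h at 37 °C, then centrifuged at 500g for 5 min. Supernatant A540 is measured and percent hemolysis is calculated relative to DMSO vehicle (0%) and Triton X-100 (100%). Triplicate, mean ± SD.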

[18] = Cytotoxicity against sheep erythrocytes assessed as reduction in cell viability; format: toxicity, cell-based, Ovis aries, Erythrocyte; summary of the method: as §4
Vero [19] = test: Cytotoxicity against African green monkey Vero cells assessed as increase in LDH release at 0.47 to 30 uM incubated for 24 hrs; format: toxicity, cell-based; settings: chlorocebus sabaeus, dose 0.47-30 µM
Summary of the method: (§5)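 Confluent Vero cells (maintained in RPMI 1640 + 10% FBS, 37 °C, 5% CO2) exposed to compound at 0.47–30 μM (twofold dilutions) in serum-free medium for 24 h at 37 °C. LDH in supernatant is measured colorimetrically at 490 nm and expressed as percent of 2% detergent positive control.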

Vero [20] = test: Cytotoxicity against African green monkey Vero cells assessed as increase in LDH release at 30 uM incubated for 24 hrs relative to control; format: toxicity, cell-based; settings: chlorocebus sabaeus; summary of the method: as §5
[21] = AUC (0 to 24 hrs) in CD-1 mouse at 0.5 mg/kg, iv administered as single dose and measured for 24 hrs by LC-MS/MS analysis; format: ADME, organism-based; parameters: time 24 hrs, dose 0.5 mg/kg, route iv; settings: in vivo
Summary of the method: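 Six-week-old female CD-1 mice (20–25 g; n = 3) received one intravenous injection at 0.5 mg/kg in 5% DMA:95% (4% Cremophor EL). […] Plasma was stored at −80 °C and quantified by LC-MS/MS. AUC came from noncompartmental analysis, reported as mean ± SD.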

[22] = Volume of distribution in CD-1 mouse at 0.5 mg/kg, iv administered as single dose and measured for 24 hrs by LC-MS/MS analysis; format: ADME, organism-based; settings: in vivo
Summary of the method: (§6)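 Six-week-old female CD-1 mice (n = 3 per route). Dosing: single 0.5 mg/kg i.v. in 5% DMA/95% (4% Cremophor EL), or 10 mg/kg oral gavage in 5% DMA/60% PEG 300/35% D5W. Tail-vein blood is collected to 24 h into K2EDTA, and plasma is analysed by LC-MS/MS. Parameters come from noncompartmental analysis.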

[23] = Half life in CD-1 mouse at 0.5 mg/kg, iv administered as single dose and measured for 24 hrs by LC-MS/MS analysis; format: ADME, organism-based; settings: in vivo; summary of the method: as §6
[24] = AUC (0 to 24 hrs) in CD-1 mouse at 10 mg/kg, po administered as single dose and measured for 24 hrs by LC-MS/MS analysis; format: ADME, organism-based; parameters: time 24 hrs, dose 10 mg/kg, route po; settings: in vivo
[25] = Cmax in CD-1 mouse at 10 mg/kg, po administered as single dose and measured for 24 hrs by LC-MS/MS analysis; format: ADME, organism-based; parameters: time 24 hrs, dose 10 mg/kg, route po; settings: in vivo
[26] = Oral bioavailability in CD-1 mouse at 10 mg/kg administered as single dose and measured for 24 hrs by LC-MS/MS analysis; format: ADME, organism-based; settings: in vivo; summary of the method: as §6
[27] = Protein binding in human plasma at […] incubated for 4 hrs under shaking condition by LC-MS/MS based equilibrium dialysis method; format: ADME, cell-free
Summary of the method: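 Rapid equilibrium dialysis (8k MWCO). Compound is spiked into human plasma at 10 μg/mL and dialysed against DPBS pH 7.4 with shaking for 4 h at 37 °C. Matrices are matched, proteins precipitated with methanol containing internal standard, and both chambers quantified by LC-MS/MS against a calibration curve. Percent free and bound are calculated from chamber concentrations.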

Staphylococcus aureus [28] = test: Antibacterial activity against methicillin resistant Staphylococcus aureus FPR3757 assessed as inhibition of bacterial growth incubated for 24 hrs in presence of 10% mouse serum by CLSI based method; format: functional
Summary of the method: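 CLSI broth microdilution against MRSA FPR3757 (USA300) in Mueller–Hinton broth supplemented with 10% serum (fetal bovine or mouse). Inoculum 10⁶ CFU/mL with twofold serial compound dilutions, stationary incubation at 37 °C for 24 h. MIC read as lowest concentration with complete inhibition of visible growth.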

[29] = Kinetic aqueous solubility of the compound in DPBS at pH 7.4 at 100 ug/ml measured after 6 hrs by LC-MS/MS analysis; format: physicochemical; settings: buffer, pH 7.4, 6 h, dose 100 µg/ml
Staphylococcus aureus [30] = test: microbe, parasite or virus in culture; settings: USA300 FPR3757, 24 h

SMILES: Oc1cc(C(F)(F)F)nc2c(OC(F)(F)F)cccc12
- MIC (Staphylococcus aureus [1]): 5 µg/mL (≈ 16.8 µM)
- MIC (Staphylococcus aureus [2]): 8 µg/mL (≈ 26.9 µM)

SMILES: O=c1cc(C(F)(F)F)[nH]c2cc(C(F)(F)F)cc(Nc3ccc(C(F)(F)F)cn3)c12
- MIC (Staphylococcus aureus [1]): < 0.0625 µg/mL
- MIC (Staphylococcus aureus [3]): < 0.06 µg/mL
- MIC (Staphylococcus aureus [4]): < 0.06 µg/mL
- MIC (Staphylococcus aureus [5]): < 0.06 µg/mL
- MIC (Staphylococcus aureus [6]): < 0.06 µg/mL
- MIC [7]: < 0.06 µg/mL
- MIC [8]: < 0.06 µg/mL
- MIC (Enterococcus faecalis [9]): 2 µg/mL (≈ 4.53 µM)
- MIC (Enterococcus faecalis [10]): 2 µg/mL (≈ 4.53 µM)
- MIC (Enterococcus faecium [11]): < 0.06 µg/mL
- MIC (Enterococcus faecium [12]): 2 µg/mL (≈ 4.53 µM)
- MIC (Escherichia coli): > 128 µg/mL
- MIC (Klebsiella pneumoniae): > 128 µg/mL
- MIC (Enterobacter cloacae): > 128 µg/mL
- MIC (Candida albicans): 256 µg/mL (≈ 580 µM)
- MIC (Staphylococcus aureus [13]): 0.0625 µg/mL (≈ 0.142 µM)
- Activity (Cell membrane [14]): Active
- Activity (Cell membrane [15]): Active
- Activity (Cell membrane [16]): Active
- Activity (Cell membrane [17]): Active
- Activity (Erythrocyte): Non-Toxic
- CC50 [18]: > 32 µg/mL
- Activity (Vero [19]): Non-Toxic
- Activity (Vero [20]): 20%
- AUC [21]: 4200 ng·h/mL
- Vd [22]: 0.322 L/kg
- t1/2 [23]: 1.88 h
- AUC [24]: 43300 ng·h/mL
- Cmax [25]: 3100 ng/mL
- F [26]: 51.6%
- PPB [27]: 99.7%
- MIC (Staphylococcus aureus [28]): 4 µg/mL
- Kinetic_solubility [29]: 2.4 µg/mL
- MBC (Staphylococcus aureus [30]): 2 µg/mL (≈ 4.53 µM)
